Measured values: ChEMBL document CHEMBL1629554, “Activity of the small modified amino acid alpha-hydroxy glycineamide on in vitro and in vivo human immunodeficiency virus type 1 capsid assembly and infectivity” (Antimicrob Agents Chemother, 2008)
Calls of active or inactive are those of the source. The rule behind the calls is not given here.

Columns and labels:
[1] = system: Human immunodeficiency virus 1; experiment: Antiviral activity against reverse transcriptase and protease inhibitor-resistant HIV-1 isolate HI98-100 harboring reverse transcriptase M41L, A98G, M184V, L210W, T215Y and protease L10F,K20R, M36I, M46I, L63P, V82A mutant gene infected in human PBMC; assay type: functional, organism-based; details: Human immunodeficiency virus 1, isolate HI98-100
In short: (§1)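 Clinical isolate stocks were grown in PBMC and titred by 10-fold serial dilution (TCID50). PBMC (600,000 cells/ml) were infected at 100 TCID50 and cultured with 1, 4, 16, 64 or 256 μM α-HGA, in duplicate, with untreated infected controls. Medium was changed on days 5–7. Supernatant p24 was measured by sandwich ELISA against a recombinant p24 standard up to day 14, and EC50 was derived.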

[2] = system: Human immunodeficiency virus 1; experiment: Antiviral activity against HIV-1 SF-2 infected in human H9 cells assessed as appearance of immature viral core morphology at 10 uM by TEM (reference value: 9%); assay type: functional
L1210 = experiment: Cytotoxic activity against mouse L1210 cells at 1000 uM after 14 days by trypan blue assay; assay type: cell-based; details: l1210, 336 h
In short: (§2)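 PBMC (600,000 cells/ml) or cell lines (200,000 cells/ml) cultured 14 days with 25, 100, 250, 500 or 1,000 μM compound; viable and dead cells counted in a counting chamber after 0.4% trypan blue staining.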

[3] = system: Vesicular stomatitis virus; experiment: Antiviral activity against Vesicular stomatitis virus infected in human HeLa cells; assay type: functional, organism-based
[4] = system: Human immunodeficiency virus 1; experiment: Antiviral activity against reverse transcriptase and protease inhibitor-resistant HIV-1 isolate HI99-58 harboring reverse transcriptase D67N, K70R, A98S, Y181C, K219Q and protease M36I, L63P, I93L mutant gene infected in human PBMC; assay type: functional, organism-based; details: Human immunodeficiency virus 1, isolate HI99-58; in short: as §1
HeLa = experiment: Cytotoxic activity against human HeLa cells at 1000 uM after 14 days by trypan blue assay; assay type: cell-based; details: 336 h; in short: as §2
H9 = experiment: Cytotoxic activity against human H9 cells at 1000 uM after 14 days by trypan blue assay; assay type: cell-based; details: h9, 336 h; in short: as §2
PBMC [5] = experiment: Cytotoxic activity against human PBMC at 1000 uM after 14 days by trypan blue assay; assay type: cell-based; details: 336 h; in short: as §2
[6] = system: Human immunodeficiency virus 1; experiment: Antiviral activity against reverse transcriptase and protease inhibitor-resistant HIV-1 isolate HI90-79 harboring reverse transcriptase M230V and protease M36I, […], A71T, I93L mutant gene infected in human PBMC; assay type: functional, organism-based; details: Human immunodeficiency virus 1, isolate HI90-79; in short: as §1
[7] = system: Human immunodeficiency virus 1; experiment: Antiviral activity against HIV-1 assessed as inhibition of viral p24 tubular protein assembly at 100 uM by TEM assay; assay type: functional, organism-based
[8] = system: Human immunodeficiency virus 1; experiment: Antiviral activity against reverse transcriptase and protease inhibitor-resistant HIV-1 isolate HI97-59 harboring reverse transcriptase M184V, L210W, T215Y and protease L10I, L63T mutant gene infected in human PBMC; assay type: functional, organism-based; details: Human immunodeficiency virus 1, isolate HI97-59; in short: as §1
FM3A = experiment: Cytotoxic activity against mouse FM3A cells at 1000 uM after 14 days by trypan blue assay; assay type: cell-based; details: 336 h; in short: as §2
[9] = system: Human immunodeficiency virus 1; experiment: Antiviral activity against HIV-1 SF-2 infected in human H9 cells assessed as appearance of empty core viral particles at 10 uM by TEM assay (reference value: 0%); assay type: functional
[10] = system: Human immunodeficiency virus 1; experiment: Antiviral activity against HIV-1 assessed as inhibition of viral p24 tubular protein assembly at 100 uM by spectrophotometry; assay type: functional, organism-based
[11] = system: Human immunodeficiency virus 1; experiment: Antiviral activity against reverse transcriptase and protease inhibitor-resistant HIV-1 isolate HI98-96 harboring reverse transcriptase D67N, T69N, K70R, A98G, M184V, T215F, K219Q and protease L63P, G73T, D60E, L90M mutant gene infected in human PBMC; assay type: functional, organism-based; details: Human immunodeficiency virus 1, isolate HI98-96; in short: as §1
[12] = system: Human immunodeficiency virus 1; experiment: Antiviral activity against reverse transcriptase and protease inhibitor-resistant HIV-1 isolate HI94-18 harboring reverse transcriptase M230S mutant gene infected in human PBMC; assay type: functional, organism-based; details: Human immunodeficiency virus 1, isolate HI94-18; in short: as §1
[13] = system: Human immunodeficiency virus 1; experiment: Antiviral activity against HIV-1 assessed as inhibition of viral p24 tubular protein assembly at 50 uM by TEM assay; assay type: functional, organism-based
[14] = system: Human immunodeficiency virus 1; experiment: Antiviral activity against reverse transcriptase and protease inhibitor-resistant HIV-1 isolate HI95-10 harboring reverse transcriptase V179I and protease M36I, L63P mutant gene infected in human PBMC; assay type: functional, organism-based; details: Human immunodeficiency virus 1, isolate HI95-10; in short: as §1
[15] = system: Human immunodeficiency virus 1; experiment: Antiviral activity against HIV-1 SF-2 infected in human H9 cells assessed as appearance of parallel slice of dense core viral particles at 10 uM by TEM assay (reference value: 41%); assay type: functional
[16] = system: Human immunodeficiency virus 1; experiment: Antiviral activity against HIV-1 SF-2 infected in human H9 cells assessed as appearance of two separate core structured viral particles at 10 uM by TEM assay (reference value: 0%); assay type: functional
[17] = system: Human immunodeficiency virus 1; experiment: Antiviral activity against HIV-1 SF-2 infected in human H9 cells assessed as appearance of irregular core viral particles at 10 uM by TEM assay (reference value: 1%); assay type: functional
[18] = system: Human immunodeficiency virus 1; experiment: Antiviral activity against reverse transcriptase and protease inhibitor-resistant HIV-1 isolate HI93-124 harboring reverse transcriptase N67D, T69D, K70R, T215F, K219Q and protease […] mutant gene infected in human PBMC; assay type: functional, organism-based; details: Human immunodeficiency virus 1, isolate HI93-124; in short: as §1
[19] = system: Human immunodeficiency virus 1; experiment: Antiviral activity against HIV-1 assessed as inhibition of viral p24 tubular protein assembly by spectrophotometry; assay type: functional, organism-based
[20] = system: Human immunodeficiency virus 1; experiment: Antiviral activity against HIV-1 infected in human HeLa cells assessed as inhibition of viral p24 tubular assembly at 100 uM by TEM assay; assay type: functional, organism-based
In short: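 HeLa-tat cells (10⁵) seeded 1 day before, transfected (FuGENE6) with pC37M plasmid expressing p17-p24 fusion, 100 μM compound in culture medium. At 48–72 h posttransfection fixed in fresh 2.5% glutaraldehyde and intracellular tubular structures examined by TEM.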

Vaccinia virus = experiment: Antiviral activity against Vaccinia virus infected in HEL cells; assay type: functional, organism-based; details: Orthopoxvirus vaccinia
[21] = system: Human immunodeficiency virus 1; experiment: Antiviral activity against reverse transcriptase and protease inhibitor-resistant HIV-1 isolate HI98-82 harboring reverse transcriptase M184V and protease L10I, I47M, L63P, I93L mutant gene infected in human PBMC; assay type: functional, organism-based; details: Human immunodeficiency virus 1, isolate HI98-82; in short: as §1
Human respirovirus 3 = experiment: Antiviral activity against Parainfluenza virus 3 infected in african green monkey Vero cells; assay type: functional, organism-based; details: Human respirovirus 3, Vero
In short: (§3)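 Cell cultures grown to confluence in microtiter wells, inoculated with 100 TCID50 of virus; after 1 h adsorption, residual virus removed, then incubated with fivefold dilutions of test compound. Viral cytopathicity scored once complete in untreated infected control cultures.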

[22] = system: Human immunodeficiency virus 1; experiment: Antiviral activity against HIV-1 SF-2 infected in human H9 cells assessed as appearance of tangential slice of dense core viral particles at 10 uM by TEM assay (reference value: 29%); assay type: functional
[23] = system: Human immunodeficiency virus 1; experiment: Antiviral activity against reverse transcriptase and protease inhibitor-resistant HIV-1 isolate HI98-9 harboring reverse transcriptase M41L, M184V, T215Y and protease L10I, L24I, L63P, V77I, V82T/S mutant gene infected in human PBMC; assay type: functional, organism-based; details: Human immunodeficiency virus 1, isolate HI98-9; in short: as §1
[24] = system: Human immunodeficiency virus 1; experiment: Antiviral activity against reverse transcriptase and protease inhibitor-resistant HIV-1 isolate HI90-317 harboring reverse transcriptase M41L, T215Y and protease M36I, […], A71T, I93L mutant gene infected in human PBMC; assay type: functional, organism-based; details: Human immunodeficiency virus 1, isolate HI90-317; in short: as §1
[25] = system: Human immunodeficiency virus 1; experiment: Antiviral activity against reverse transcriptase and protease inhibitor-resistant HIV-1 isolate HI98-80 harboring reverse transcriptase M41L, D67N, M184V, T215F, K219Q and protease M36I mutant gene infected in human PBMC; assay type: functional, organism-based; details: Human immunodeficiency virus 1, isolate HI98-80; in short: as §1
[26] = system: Human immunodeficiency virus 1; experiment: Antiviral activity against HIV-1 SF-2 infected in human H9 cells assessed as appearance of tubular core viral particles at 10 uM by TEM assay (reference value: 6%); assay type: functional
[27] = system: Human immunodeficiency virus 1; experiment: Antiviral activity against HIV-1 3B infected in human PBMC; assay type: functional, organism-based; details: Human immunodeficiency virus 1, 3B
CCRF-CEM = experiment: Cytotoxic activity against human CEM cells at 1000 uM after 14 days by trypan blue assay; assay type: cell-based; details: 336 h; in short: as §2
[28] = system: Human immunodeficiency virus 1; experiment: Antiviral activity against HIV-1 SF-2 infected in human H9 cells assessed as appearance of distorted core structured viral particles by TEM assay; assay type: functional
[29] = system: Human immunodeficiency virus 1; experiment: Antiviral activity against reverse transcriptase and protease inhibitor-resistant HIV-1 isolate HI96-88 harboring reverse transcriptase M41L, E44A, D67N, T69D, L210W, T215Y and protease L63P mutant gene infected in human PBMC; assay type: functional, organism-based; details: Human immunodeficiency virus 1, isolate HI96-88; in short: as §1
PBMC [30] = experiment: Effect on PHA-induced human PBMC cell proliferation up to 400 uM by beta scintillation counting; assay type: functional, cell-based
In short: (§4)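 PBMC (600,000 cells/ml) cultured 96 h in RPMI/10% FCS with PHA (2.5 μg/ml) and compound at 10–2,000 μM; [³H]thymidine (1 μCi/100,000 cells) added 8 h before end. Lysed cells harvested on nitrocellulose filters, cpm by β-scintillation counting. Untreated cells and cyclosporine (1 μg/ml) as controls.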

[31] = system: Human immunodeficiency virus 1; experiment: Antiviral activity against HIV-1 pNL4-3 infected in human PBMC; assay type: functional, organism-based; details: Human immunodeficiency virus 1, pNL4-3
[32] = system: Human immunodeficiency virus 1; experiment: Antiviral activity against reverse transcriptase and protease inhibitor-resistant HIV-1 isolate HI93-49 harboring reverse transcriptase L74V, V106I and protease […] mutant gene infected in human PBMC; assay type: functional, organism-based; details: Human immunodeficiency virus 1, isolate HI93-49; in short: as §1
PBMC [33] = experiment: Effect on PHA-induced human PBMC cell proliferation at 2000 uM by beta scintillation counting; assay type: functional, cell-based; in short: as §4
[34] = Cytotoxic activity against human Molt4/C8 cells at 1000 uM after 14 days by trypan blue assay; assay type: cell-based; details: molt-4, 336 h; in short: as §2
[35] = system: Human immunodeficiency virus 1; experiment: Antiviral activity against HIV-1 SF-2 infected in human H9 cells assessed as appearance of partially empty core viral particles at 10 uM by TEM assay (reference value: 13%); assay type: functional
Human alphaherpesvirus 2 = experiment: Antiviral activity against Herpes simplex virus type 2 infected in HEL cells; assay type: functional, organism-based; details: Human alphaherpesvirus 2, HEL; in short: as §3
[36] = system: Human immunodeficiency virus 1; experiment: Antiviral activity against HIV-1 SF-2 infected in human PBMC; assay type: functional, organism-based; details: Human immunodeficiency virus 1, SF-2
[37] = system: Human immunodeficiency virus 1; experiment: Antiviral activity against reverse transcriptase and protease inhibitor-resistant HIV-1 isolate HI96-90 harboring reverse transcriptase M41L, E44A, V118L, M184V, L210W, T215Y and protease L10I, L63P mutant gene infected in human PBMC; assay type: functional, organism-based; details: Human immunodeficiency virus 1, isolate HI96-90; in short: as §1

SMILES: NC(=O)C(N)O (stereo not given)
- EC50 [1]: 16 µM
- Activity [2]: 8%
- Activity (L1210): Non-toxic
- EC50 [3]: 2000 µM
- EC50 [4]: 7.6 µM
- Activity (HeLa): Non-toxic
- Activity (H9): Non-toxic
- Activity (PBMC [5]): Non-toxic
- EC50 [6]: 24 µM
- inhibition [7]: Active
- EC50 [8]: 4.2 µM
- Activity (FM3A): Non-toxic
- Activity [9]: 9%
- inhibition [10]: Active
- EC50 [11]: 4.6 µM
- EC50 [12]: 16 µM
- inhibition [13]: Active
- EC50 [14]: 14 µM
- Activity [15]: 11%
- Activity [16]: 4%
- Activity [17]: 10%
- EC50 [18]: 33 µM
- inhibition [19]: Active
- inhibition [20]: Active
- EC50 (Vaccinia virus): 2000 µM
- EC50 [21]: 33 µM
- EC50 (Human respirovirus 3): 2000 µM
- Activity [22]: 19%
- EC50 [23]: 34 µM
- EC50 [24]: 20 µM
- EC50 [25]: 5.5 µM
- Activity [26]: 6%
- EC50 [27]: 8 µM
- Activity (CCRF-CEM): Non-toxic
- Activity [28]: 62%
- EC50 [29]: 24 µM
- Activity (PBMC [30]): inactive
- EC50 [31]: 1 µM
- EC50 [32]: 15 µM
- Activity (PBMC [33]): inactive
- Activity [34]: Non-toxic
- Activity [35]: 33%
- EC50 (Human alphaherpesvirus 2): 2000 µM
- EC50 [36]: 1 µM
- EC50 [37]: 8.6 µM
